A selection: hits, their analogues and other compounds. The true share with any hit is near 0.81%.
Rad51 HR inh = blocks human Rad51 in homologous recombination. Q06609. hRad51 DNA strand exchange, fluorescence dequenching. inhibition, % at 10 µM. hit rate 0.085% among 200,000. AID 1385;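 active = inhibition above 40% at the single screening dose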;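 note: 0% = DMSO control wells and 100% = blanks with heterologous ssDNA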
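Material: hRad51 filaments on single-stranded DNA; Reagent: Donor/quencher-labelled 47-bp dsDNA substrate; Compound: 10 µM final, single point; Schedule: 37 °C 15-min filament assembly, 30-min compound preincubation, 15-min exchange; Technique: FRET fluorescence, excitation 485 nm, emission 520 nm; Benchmarks: control wells and blank wells on each plate.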
HMGR II inh = blocks class II HMG-CoA reductase of Enterococcus faecalis; hit rate 0.41% among 190,000; inhibition, % at 10 µM; purified E. faecalis HMGR, NADPH absorbance 340 nm kinetic;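 active = inhibition above a set limit, the median over all tested compounds plus 3 SD, cut at about 9.5% in these data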;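 note: enzyme runs in reverse so mevalonate oxidation gives rising NADPH absorbance; 0% = complete reaction with DMSO and 100% = background rate lacking mevalonate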
Pf gametocyte = inhibitors of late stage P. falciparum gametocyte viability. P. falciparum stage V gametocytes, ATP luminescence, 24 h. inhibition, % at 10.9 µM. hit rate 0.065% among 150,000;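 active = inhibition above the mean plus 3 SD of compounds within the control limits, set per campaign, cut at about 38% in these data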;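 note: 0% = DMSO wells and 100% = medium only without gametocytes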
PKD1 kinase inh = inhibitors of human PKD1 kinase | Q15139 | PKD1 kinase fluorescence polarization assay | inhibition, % (test concentration not listed) | hit rate 0.056% among 200,000; in the data active = inhibition above about 50%
Target sequence (Q15139 whole entry, looked up): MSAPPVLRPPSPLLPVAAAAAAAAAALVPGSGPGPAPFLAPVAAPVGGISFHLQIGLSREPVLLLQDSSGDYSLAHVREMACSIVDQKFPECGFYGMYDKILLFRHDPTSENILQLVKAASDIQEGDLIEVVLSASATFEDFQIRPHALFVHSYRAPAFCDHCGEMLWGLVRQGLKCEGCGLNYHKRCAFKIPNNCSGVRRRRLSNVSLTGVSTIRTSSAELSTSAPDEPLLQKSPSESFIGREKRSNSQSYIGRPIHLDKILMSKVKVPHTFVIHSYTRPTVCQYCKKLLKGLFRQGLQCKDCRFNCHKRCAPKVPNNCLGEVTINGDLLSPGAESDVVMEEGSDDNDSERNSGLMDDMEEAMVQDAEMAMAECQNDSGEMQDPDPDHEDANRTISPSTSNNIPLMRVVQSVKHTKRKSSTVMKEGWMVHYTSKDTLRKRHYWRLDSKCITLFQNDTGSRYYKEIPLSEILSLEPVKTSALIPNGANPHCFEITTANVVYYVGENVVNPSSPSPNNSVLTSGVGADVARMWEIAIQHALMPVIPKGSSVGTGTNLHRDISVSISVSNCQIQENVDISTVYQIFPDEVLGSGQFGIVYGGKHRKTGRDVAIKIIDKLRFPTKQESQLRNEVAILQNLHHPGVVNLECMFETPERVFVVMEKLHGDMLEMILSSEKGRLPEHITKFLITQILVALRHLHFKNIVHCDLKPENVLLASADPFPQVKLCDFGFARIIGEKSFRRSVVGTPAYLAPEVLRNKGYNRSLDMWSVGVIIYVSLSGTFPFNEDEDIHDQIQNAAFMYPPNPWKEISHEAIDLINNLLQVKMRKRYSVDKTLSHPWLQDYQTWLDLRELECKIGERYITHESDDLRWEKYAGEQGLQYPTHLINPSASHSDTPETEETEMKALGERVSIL
DTT redox prof = compounds producing H2O2 with reducing agent – biochemical, NIH compound library profiling, artefact control for MLSCN library redox annotation, primary screen | DTT-dependent redox cycling H2O2, phenol red/HRP absorbance; 100% = 100 µM peroxide control, 0% = buffer | activation, % at 10 µM | hit rate 0.03% among 200,000 | AID 878;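 active = activation of at least 50% relative to the plate's high and low controls in the primary single-dose screen; inactive = activation below 50%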;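 note: compound incubated with DTT at 0.8 mM final as the reducing agent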
Calpain2 inh = blocks pig calpain II enzyme activity. inhibition, % at 16 µM. purified calpain II, fluorogenic peptide substrate, 30 min. hit rate 0.37% among 220,000;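 active = inhibition above about 50%, limit read from the data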
Starred values were filed as active, the others as inactive.

Screening O=C(Nc1nc(-c2ccccc2)cs1)NC1CCCCC1 returned Rad51 HR inh 0, HMGR II inh 11*, PKD1 kinase inh -3, DTT redox prof 2 and Calpain2 inh 1.
COc1ccccc1NC(=O)/C=C\C(=O)O was read as Rad51 HR inh 2, HMGR II inh -1, Pf gametocyte 6, PKD1 kinase inh -8, DTT redox prof 4 and Calpain2 inh 77*.
`O=C(Nc1ccc(F)cc1)C(=O)C1C(=O)Nc2ccccc21` (stereo unspecified) gave Rad51 HR inh -2, Pf gametocyte 16 and Calpain2 inh 3.
COC(=O)Cc1cc(=O)n2[nH]cnc2n1 was read as Rad51 HR inh -7, HMGR II inh 30*, PKD1 kinase inh -3, DTT redox prof 5 and Calpain2 inh 2.
`CCN(CC)S(=O)(=O)c1ccc(NN)nc1` gave Rad51 HR inh 5, HMGR II inh -4, PKD1 kinase inh -3, DTT redox prof 0 and Calpain2 inh 2.
Screening CCOC(=O)c1sc(N/N=C/c2ccccc2)nc1C returned Rad51 HR inh -10, HMGR II inh 9.9*, Pf gametocyte -7, PKD1 kinase inh 2, DTT redox prof -1 and Calpain2 inh -25.
Screening O=[N+]([O-])c1ccc(NCc2ccc(Cl)cc2)nc1 returned Rad51 HR inh 13, Pf gametocyte 7 and Calpain2 inh 80*.
Screening COc1ccc(CNc2nc3c(c(=O)n(Cc4ccc(F)cc4)c(=O)n3C)n2C)cc1 returned Rad51 HR inh 1, HMGR II inh -10, Pf gametocyte 9, PKD1 kinase inh -12, DTT redox prof 2 and Calpain2 inh 80*.
COc1ccc(C(=O)c2nc3c(n2O)CCCCC3)cc1 was read as Rad51 HR inh -3, HMGR II inh -2, Pf gametocyte -26, PKD1 kinase inh -9, DTT redox prof 0 and Calpain2 inh 2.
For O=C(OCc1c(-c2ccccc2)ncc2ccccc12)c1cccc(Br)c1 the results were Pf gametocyte -14.
Screening Oc1ccc2ccccc2c1Br returned Rad51 HR inh 43*, HMGR II inh -2, PKD1 kinase inh 0, DTT redox prof 0 and Calpain2 inh -45.
For C(=C\c1ccccc1)/CNCC1CCCO1 (stereo unspecified) the results were HMGR II inh 11*, Pf gametocyte -1, PKD1 kinase inh -7, DTT redox prof 0 and Calpain2 inh -17.
`COc1cccc(/C=C2/SC(=O)N(C)C2=O)c1OCc1ccc(C(=O)O)cc1` gave Rad51 HR inh -2, HMGR II inh 10*, Pf gametocyte 7, PKD1 kinase inh 7, DTT redox prof 0 and Calpain2 inh -9.
Screening CCn1c(Cc2ccccc2)nnc1SCC(=O)Nc1ccc(OC)cc1 returned Rad51 HR inh -2, HMGR II inh -2, PKD1 kinase inh 1, DTT redox prof 2 and Calpain2 inh 10.
CC(C)c1onc(C(=O)Nc2cccnc2Cl)c1[N+](=O)[O-] was read as HMGR II inh -5, Pf gametocyte -12, PKD1 kinase inh -1, DTT redox prof 1 and Calpain2 inh 56*.
`COc1cccc(CNC(=O)Cn2cc([N+](=O)[O-])cn2)c1` gave Pf gametocyte 1.
`CC(CCCCC(=O)Nc1ccc(C(F)(F)F)cc1)NCCc1cnc[nH]1` (stereo unspecified) gave Rad51 HR inh -5, HMGR II inh 5 and Calpain2 inh 8.
`COc1ccc(-c2nc(CN3CCCCC3c3cccnc3)c(C)o2)c(F)c1` (stereo unspecified) gave Rad51 HR inh -2, HMGR II inh 16*, Pf gametocyte -17, PKD1 kinase inh -7, DTT redox prof -1 and Calpain2 inh -55.
CCOc1ccc(OCC)c(NC(=O)C2CCCN(c3ncccn3)C2)c1 (stereo unspecified) was read as HMGR II inh 1, PKD1 kinase inh -7, DTT redox prof 2 and Calpain2 inh 11.
Screening CCOc1ccc(Oc2ccc(S(=O)(=O)N3CCOCC3)cc2N)cc1 returned Rad51 HR inh 1, HMGR II inh -1, Pf gametocyte -23, PKD1 kinase inh 0, DTT redox prof 0 and Calpain2 inh 19.
For C=C(C)Cn1c(-c2ccncc2)n[nH]c1=S the results were Rad51 HR inh -5, HMGR II inh 19*, Pf gametocyte 13, PKD1 kinase inh 5, DTT redox prof 0 and Calpain2 inh -5.
CCOc1ccc(Cc2c(C)[nH]c3ccc(C(=O)O)cc3c2=S)cc1 was read as Pf gametocyte -8.
`CC(=O)Nc1ccc(Nc2nc(C(F)(F)F)nc3c2nnn3Cc2ccccc2Cl)cc1` gave Pf gametocyte -9.
`Cc1cc(NC(=O)C2CCCN2C(=O)Nc2c(C)cccc2C)ccc1-n1cnnn1` (stereo unspecified) gave Rad51 HR inh -13, HMGR II inh 12*, PKD1 kinase inh 1, DTT redox prof 1 and Calpain2 inh -10.
Screening O=C(Nc1ccc2c(c1)OCO2)c1ccc2c(c1)S(=O)(=O)c1ccccc1C2=O returned Rad51 HR inh 5 and Pf gametocyte -15.
CC(C)=NNC1=NC(C)(C)Cc2ccccc21 was read as Rad51 HR inh 7, Pf gametocyte -15 and Calpain2 inh -12.
`Cc1ccc(NC(=O)c2noc(C(C)C)c2[N+](=O)[O-])cc1` gave HMGR II inh 3, Pf gametocyte 15, PKD1 kinase inh -11, DTT redox prof 1 and Calpain2 inh 58*.
`CCCCNC(=O)CN1C(=O)NC(CCc2ccccc2)C1=O` (stereo unspecified) gave Rad51 HR inh -3, HMGR II inh -7, Pf gametocyte 8, PKD1 kinase inh -3, DTT redox prof 0 and Calpain2 inh 3.
For O=C(Cn1cccc1C(=O)c1ccccc1)NCc1ccco1 the results were Rad51 HR inh -5, HMGR II inh 14*, PKD1 kinase inh 7, DTT redox prof 0 and Calpain2 inh -6.
Screening Cc1ccc(C(=O)Nc2ccccc2C(=O)O)cc1S(=O)(=O)Nc1ccc(Br)cc1 returned Pf gametocyte -2.

Screening data deposited in PubChem BioAssay by several laboratories.
